Insulin prom act – TRM-6 insulin promoter activation; AID 1296; TRM-6 cells (human fetal islet line), insulin promoter eGFP reporter, imaging; plate-scaled: unstimulated 0, stimulated control 100; 130,000 compounds, 0.81% hits; activation, % at 2 µM;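 active means activation at 2 µM above a set limit, confirmed on inspection of the cell images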;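 further: share of cells whose green reporter signal exceeds an intensity cutoff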
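Test system: TRM-6 insulin promoter–eGFP reporter cells / Quantity: 1,000 cells per well / Reagent: tamoxifen inducer, 0.75 µM, in seeding medium / Compound dosing: 2 µM final, single concentration / Schedule: overnight tamoxifen, then two-day compound incubation at 37 °C / Measured by: automated fluorescence imaging of paraformaldehyde-fixed, Hoechst-counterstained cells, green channel / Read-out: percent activation from GFP-positive cell fraction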
Active calls of the source: *. Many of the other results were omitted from the sample, so hits are more common in it than they were.

CCN1CCN(CCCNC(=O)c2ccc(/C=C3/Sc4ccccc4N(Cc4ccccc4F)C3=O)cc2)CC1 was read as Insulin prom act -6.
`COc1cc2c(cc1NC(=S)Nc1cccc(C(F)(F)F)c1)oc1ccccc12` gave Insulin prom act -7.
CSc1nccc(-c2nn(-c3ccc(C)cc3)ccc2=O)n1 was read as Insulin prom act -8.
Screening COC(=O)CCC(=O)Nc1cccc(C(=O)Nc2cccc(Cl)c2)c1 returned Insulin prom act -4.
`NS(=O)(=O)c1cccnc1Nc1c(Cl)cccc1Cl` gave Insulin prom act -7.
COc1ccc(N(C(=O)Cn2nnc3ccccc32)C(C(=O)NC(C)(C)C)c2ccc(OC)c(O)c2)cc1 (centres undefined) was read as Insulin prom act -7.
`COc1ccc(CNc2nc3nc(C)c(Cl)c(C)n3n2)cc1OC` gave Insulin prom act 3.
Screening CCNCc1ccccc1OCc1ccccc1 returned Insulin prom act 0.
`Cc1ccc(Nc2nc(Oc3ccc(=O)[nH]n3)nc(N(C)C)n2)cc1` gave Insulin prom act -80.
`Cc1nn(C)cc1CNC(=O)C1(C)CC1(Cl)Cl` (centres undefined) gave Insulin prom act 8.
CCC(C(=O)NC1CCCC1)N(C(=O)Cn1nnc(-c2ccc(C)o2)n1)c1cnc2ccccc2c1 (centres undefined) was read as Insulin prom act 160*.
For N#C/C(=C/c1ccc(-c2ccccc2)o1)c1nc(-c2cccs2)cs1 the results were Insulin prom act 456*.
For CCOc1ccccc1-n1c(=O)c2ccccc2c2ccccc2c1=O the results were Insulin prom act -5.
CSc1ccc(CNc2ccc(C)c(C)c2)cc1 was read as Insulin prom act 0.
Screening CCOC(=O)C1CN(S(=O)(=O)c2ccc(C)cc2)CCN1S(=O)(=O)c1ccc(C)cc1 (centres undefined) returned Insulin prom act 387.
Screening CC(C)C(=O)Nc1cccc(S(=O)(=O)c2cccc(NC(=O)C(C)C)c2)c1 returned Insulin prom act 488*.
Screening Cc1csc(NC(=O)c2ccccc2C(=O)O)n1 returned Insulin prom act 7.
COc1ccc(C(=O)C2CN(c3ccccc3)CC2c2ccc(Cl)cc2)cc1 (centres undefined) was read as Insulin prom act -7.
Screening COc1ccc(N(CC(=O)N2CCN(Cc3ccc4c(c3)OCO4)CC2)S(C)(=O)=O)cc1OC returned Insulin prom act 91.
Cc1cc(C(=O)C(=O)O)c(C)n1-c1ccc(Cl)cc1 was read as Insulin prom act -6.
`COc1ccc(S(=O)(=O)N(C)CC(=O)N2CCN(Cc3ccccc3)CC2)cc1C` gave Insulin prom act 0.
`O=C(CSc1nc2ccccc2o1)N/N=C/c1ccccc1` gave Insulin prom act 3.
`COC(=O)c1nn(-c2ccc(C)cc2)c2nnc(Cc3ccccc3)c(=O)n12` gave Insulin prom act -5.
For O=C(NC1CCCC1)C1CCN(c2cnccn2)CC1 the results were Insulin prom act 5.
CCOC(=O)COc1c(Br)cc(/C=C2\SC(=O)N(CC(=O)N3CCCC3)C2=O)cc1OC was read as Insulin prom act 2.
Screening Cc1nnc(NC(=O)c2cccc(S(=O)(=O)N3CCOCC3)c2)s1 returned Insulin prom act -6.
Cc1ccc(NC(=O)c2ccncc2)cc1[N+](=O)[O-] was read as Insulin prom act 2.
For Cc1nn(Cc2c(F)c(F)c(F)c(F)c2F)c(C)c1NC(=O)c1c([N+](=O)[O-])cnn1C the results were Insulin prom act 4.
For CCOC(=O)COc1c(/C=N\OC)cc(Cl)cc1OC the results were Insulin prom act 136.
`COCCn1c(=S)[nH]c2ccccc21` gave Insulin prom act -7.
Screening COc1cccc(N(CC(=O)Nc2ccc3c(c2)OCO3)S(=O)(=O)c2ccccc2)c1 returned Insulin prom act 0.
CC1(C)CC(=O)c2cnc(NC(=O)CSc3nc4ccccc4o3)nc2C1 was read as Insulin prom act 523*.
`CCN=C1SC(CC(N)=O)C(=O)N1CC` (centres undefined) gave Insulin prom act 8.
N#C/C(=C/c1ccc(N2CCCCCC2)o1)c1cccc(F)c1 was read as Insulin prom act 1.
Cc1cc(OCC(=O)c2ccc(F)cc2)ccc1N1C(=O)CCC1=O was read as Insulin prom act 7.
O=C(c1ccc(Cl)cc1)c1c[nH]c(C(=O)NNc2cccc(Cl)n2)c1 was read as Insulin prom act 431*.
For O=P(COCCCCCOCP(=O)(c1ccccc1)c1ccccc1)(c1ccccc1)c1ccccc1 the results were Insulin prom act 131.
Screening CCOCCCNC(=O)C(Cc1ccccc1)NC(=O)c1ccco1 (centres undefined) returned Insulin prom act 124.
Screening CCOc1cccc(-c2cc(C(=O)N3N=C(C)CC3(O)C(F)F)c3ccccc3n2)c1 (centres undefined) returned Insulin prom act 6.
`Cc1ccc(-c2nnn(CC(=O)N(CC3CCCO3)C(C(=O)NC3CCCC3)c3ccc(O)cc3)n2)o1` (centres undefined) gave Insulin prom act 7.
`Cc1nnc(SCC(N)=O)n1CCc1ccccc1` gave Insulin prom act -64.
For Cn1c(C(=O)OC(C(=O)NCc2ccco2)c2ccncc2)cc2sccc21 (centres undefined) the results were Insulin prom act 633*.
NC(=O)C1(N2CCCCC2)CCN(Cc2ccccc2Cl)CC1 was read as Insulin prom act 456*.
Screening Cc1cccc(NC(=O)C2c3ccccc3Oc3ccccc32)n1 returned Insulin prom act -7.
For O=C(COc1ccc(S(=O)(=O)N2CCc3ccccc32)cc1Cl)NCc1ccccn1 the results were Insulin prom act 5.
For Cc1nc2ccccc2c(=O)n1CC(=O)N1CCOCC1 the results were Insulin prom act -7.
Screening Cn1ccc(C(=O)OCC(=O)Nc2cccc3ccccc23)n1 returned Insulin prom act -7.
Screening N#CC1=C(N)C(C#N)(C#N)C(c2ccncc2)C2CN(C(=O)OCc3ccccc3)CC=C12 (centres undefined) returned Insulin prom act -5.
`COc1cccc2c1C(=O)c1c(O)c3c(c(O)c1C2=O)C[C@@](O)(C(C)=O)C[C@@H]3O[C@H]1C[C@H](N)[C@H](O)[C@H](C)O1` gave Insulin prom act 354*.
Screening CCCN(CCC)S(=O)(=O)c1ccc(C(=O)NCc2n[nH]c(=S)n2-c2ccc(Cl)c(Cl)c2)cc1 returned Insulin prom act 0.
Cc1ccc(Nc2nc(N)nc(CSC(=S)N3CCOCC3)n2)c(C)c1 was read as Insulin prom act -3.
Screening COc1cc(C(=O)Oc2cc(C)cc(C)c2)cc(OC)c1OC returned Insulin prom act 607*.
For O=C(NCc1ccccc1)c1ccc(S(=O)(=O)C(F)F)cc1 the results were Insulin prom act -3.
Cc1ccc(S(=O)(=O)N(CC(=O)NN=C2CCN(C)CC2)c2ccc(C(C)C)cc2)cc1 was read as Insulin prom act 0.
Screening Cc1cccc(-n2c(C)nc3c(cnn3-c3ccc(F)cc3)c2=O)c1 returned Insulin prom act 0.
COc1ccc(N2CCN(C(=O)CN(c3ccccc3)S(=O)(=O)c3ccc(OC)cc3)CC2)cc1 was read as Insulin prom act 80*.
Screening O=C(CN1C(=O)S/C(=C/C=C/c2ccccc2)C1=O)Nc1ccc(C(=O)O)cc1 returned Insulin prom act 550*.
`Cc1cnc(C)c(N(C)NC(=S)Nc2ccccc2)n1` gave Insulin prom act 485*.
For c1ccc(-c2nc(-c3ccncc3)no2)cc1 the results were Insulin prom act -80.
For O=C(NCCC1=CCCCC1)C1CCN(S(=O)(=O)N2CCCC2)CC1 the results were Insulin prom act -7.

Screens as filed in PubChem BioAssay.
